Reference: PMC10668576 (RSC Advances, 2023)
In brackets after ≈: the same amount, converted by molar mass.

Columns and labels:
[1] = test system: Stenotrophomonas maltophilia; assay: Minimum inhibitory concentration, serial dilution; format: cell-based
Procedure, shortened: (§1)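 Inoculum was 10^6 cfu mL−1, incubated at 37 °C for 18–24 h. Wells were inspected for presence or absence of growth, and MIC was taken as the lowest concentration preventing growth. Each organism was tested on three separate occasions.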

Bacillus cereus [2] = assay: Minimum inhibitory concentration, serial dilution; format: cell-based
Procedure, shortened: as §1

Pseudomonas aeruginosa [3] = assay: Disk diffusion inhibition zones; format: cell-based; settings: 24 h
Procedure, shortened: (§2)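 Test compound was dissolved in DMSO at 1000 μg mL−1 and soaked onto sterile 6 mm filter-paper discs. Discs were placed on Mueller–Hinton agar inoculated with fresh cultures suspended in sterile physiological water, then incubated at 37 °C for 24 h. DMSO discs served as negative control, with azithromycin (30 mg mL−1) as reference. Clear-zone width was read in mm with a transparent ruler.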

Aeromonas sobria [4] = assay: Minimum inhibitory concentration, serial dilution; format: cell-based
Procedure, shortened: as §1

Klebsiella pneumoniae [5] = assay: Minimum inhibitory concentration, serial dilution; format: cell-based
[6] = test system: Staphylococcus epidermidis; assay: Disk diffusion inhibition zones; format: cell-based; settings: 24 h
Procedure, shortened: as §2

Staphylococcus aureus [7] = assay: Minimum inhibitory concentration, serial dilution; format: cell-based; settings: Muller Hinton broth, 37 °C, 18 to 24 h
Procedure, shortened: as §1

Pseudomonas aeruginosa [8] = assay: Minimum inhibitory concentration, serial dilution; format: cell-based
Procedure, shortened: as §1

[9] = test system: Stenotrophomonas maltophilia; assay: Disk diffusion inhibition zones; format: cell-based; settings: 24 h
Procedure, shortened: as §2

[10] = Acute parenteral toxicity in rats; format: in vivo; settings: 0.5 to 50 mg per kg body weight, 14 days observation
Procedure, shortened: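 Single parenteral dose of test compound dissolved in ethanol with gentle heating, given by tuberculin syringe following OECD 425 to female albino Wistar rats (190 ± 20 g), 3 per dose, at 0.5, 1, 10, 30 or 50 mg kg−1. Controls were ethanol-injected and non-injected rats. Rats were observed every 30 min for 6 h, then through 24 h and daily to 14 days. Organs were examined macroscopically and weighed on day 15.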

burn wounds = assay: Burn healing assay in rats; format: in vivo, albino Wistar female rats; settings: 1% cream, one application per 24 h on burn wound, n = 3
Klebsiella pneumoniae [11] = assay: Disk diffusion inhibition zones; format: cell-based; settings: 24 h
Escherichia coli [12] = assay: Minimum inhibitory concentration, serial dilution; format: cell-based
Procedure, shortened: as §1

Escherichia coli [13] = assay: Disk diffusion inhibition zones; format: cell-based; settings: 24 h
Procedure, shortened: as §2

Bacillus cereus [14] = assay: Disk diffusion inhibition zones; format: cell-based; settings: 24 h
Procedure, shortened: as §2

Staphylococcus aureus [15] = assay: Disk diffusion inhibition zones; format: cell-based; settings: 24 h
Procedure, shortened: as §2

Aeromonas sobria [16] = assay: Disk diffusion inhibition zones; format: cell-based; settings: 24 h
Procedure, shortened: as §2

[17] = test system: Staphylococcus epidermidis; assay: Minimum inhibitory concentration, serial dilution; format: cell-based
Procedure, shortened: as §1

MIC (Staphylococcus aureus [7]) | Structure (SMILES) | MIC [1] | MIC (Bacillus cereus [2]) | zone of inhibition at 1000 µg/mL (Pseudomonas aeruginosa [3]) | MIC (Aeromonas sobria [4]) | MIC (Klebsiella pneumoniae [5]) | zone of inhibition at 1000 µg/mL [6] | MIC (Staphylococcus aureus [7]; Staphylococcus aureus) | MIC (Pseudomonas aeruginosa [8]) | zone of inhibition at 1000 µg/mL [9] | Mortality [10] | Signs of toxicity [10] | Day utilized for recovery (burn wounds) | zone of inhibition at 1000 µg/mL (Klebsiella pneumoniae [11]) | MIC (Escherichia coli [12]) | zone of inhibition at 1000 µg/mL (Escherichia coli [13]) | zone of inhibition at 1000 µg/mL (Bacillus cereus [14]) | zone of inhibition at 1000 µg/mL (Staphylococcus aureus [15]) | zone of inhibition at 1000 µg/mL (Aeromonas sobria [16]) | MIC [17]
 | O=C(Nc1nc2ccccc2s1)c1cc(N=Nc2nccs2)ccc1O [Compound 3b, N-(Benzo[d]thiazol-2-yl)-2-hydroxy-5-(thiazol-2-yldiazenyl)benzamide] | 20 µg/mL (≈ 52.4 µM) | 80 µg/mL (≈ 210 µM) | 9 mm | 10 µg/mL (≈ 26.2 µM) | 80 µg/mL (≈ 210 µM) | 14 ± 0.23 mm | 20 µg/mL (≈ 52.4 µM) | 40 µg/mL (≈ 105 µM) | 10 ± 0.04 mm | no occurrences of mortality | did not display any noteworthy signs of toxicity | 24 days | 14 ± 0.28 mm | 20 µg/mL (≈ 52.4 µM) | 9 ± 0.14 mm | 10 ± 0.33 mm | 13 ± 0.58 mm | 10 ± 0.28 mm | 10 µg/mL (≈ 26.2 µM)
20 µg/mL (≈ 26.7 µM) | CC[C@H]1OC(=O)[C@H](C)[C@@H](O[C@H]2C[C@@](C)(OC)[C@@H](O)[C@H](C)O2)[C@H](C)[C@@H](O[C@@H]2O[C@H](C)C[C@H](N(C)C)[C@H]2O)[C@](C)(O)C[C@@H](C)CN(C)[C@H](C)[C@@H](O)[C@]1(C)O [azithromycin, reference compound] | 40 µg/mL (≈ 53.4 µM) | 80 µg/mL (≈ 107 µM) | 7 ± 0.14 mm | 20 µg/mL (≈ 26.7 µM) | 60 µg/mL (≈ 80.1 µM) | 11 ± 0.32 mm | 40 µg/mL (≈ 53.4 µM) |  | 10 ± 0.02 mm |  |  |  | 20 ± 0.26 mm | 20 µg/mL (≈ 26.7 µM) | 7 ± 0.32 mm | 11 ± 0.31 mm | 15 ± 0.09 mm | 18 ± 0.41 mm | 80 µg/mL (≈ 107 µM)
 | O=C(O)c1cc(N=Nc2nccs2)ccc1O [Compound 3, 2-Hydroxy-5-(thiazol-2-yldiazenyl)benzoic acid] | 40 µg/mL (≈ 160 µM) | 20 µg/mL (≈ 80.2 µM) | 10 ± 0.33 mm | 20 µg/mL (≈ 80.2 µM) | 80 µg/mL (≈ 321 µM) | 14 ± 0.25 mm | 10 µg/mL (≈ 40.1 µM) | 80 µg/mL (≈ 321 µM) | 8 ± 0.11 mm |  |  |  | 11 ± 0.31 mm | 60 µg/mL (≈ 241 µM) | 9 mm | 10 ± 0.03 mm | 12 ± 0.23 mm | 10 ± 0.31 mm | 10 µg/mL (≈ 40.1 µM)
 | O=C(Nc1ccc(S(=O)(=O)c2nccs2)cc1)c1cc(N=Nc2nccs2)ccc1O [Compound 3c, 2-Hydroxy-5-(thiazol-2-yldiazenyl)-N-(4-(thiazol-2-ylsulfonyl)phenyl)benzamide] | 40 µg/mL (≈ 84.8 µM) |  | 9 ± 0.33 mm | 40 µg/mL (≈ 84.8 µM) |  | 12 ± 0.43 mm | 10 µg/mL (≈ 21.2 µM) |  | 9 ± 0.21 mm | no occurrences of mortality | did not display any noteworthy signs of toxicity | 27 days | 12 ± 0.11 mm | 20 µg/mL (≈ 42.4 µM) | 9 ± 0.16 mm | 10 ± 0.13 mm | 16 ± 0.09 mm | 10 ± 0.33 mm | 40 µg/mL (≈ 84.8 µM)
 | O=C(Nc1nccs1)c1cc(N=Nc2nccs2)ccc1O [Compound 3a, 2-Hydroxy-N-(thiazol-2-yl)-5-(thiazol-2-yldiazenyl)benzamide] | 60 µg/mL (≈ 181 µM) | 100 µg/mL (≈ 302 µM) | 9 mm | 40 µg/mL (≈ 121 µM) | 200 µg/mL (≈ 604 µM) | 18 ± 0.26 mm | 10 µg/mL (≈ 30.2 µM) | 60 µg/mL (≈ 181 µM) | 9 ± 0.28 mm | no occurrences of mortality | did not display any noteworthy signs of toxicity | 26 days | 13 ± 0.22 mm | 80 µg/mL (≈ 241 µM) | 9 ± 0.33 mm | 10 ± 0.23 mm | 13 ± 0.21 mm | 10 ± 0.15 mm | 80 µg/mL (≈ 241 µM)
